Data: ChEMBL document CHEMBL5143726, “Neutrophil Elastase-Activatable Prodrugs Based on an Alkoxyamine Platform to Deliver Alkyl Radicals Cytotoxic to Tumor Cells” (J Med Chem, 2022)
The source made the active and inactive calls. No cut-off for these calls is given here. Where a SMILES comes first, the peptide text is derived from it.

Tests used:
U-87 MG [1] = experiment: Cytotoxicity against human U87 cells assessed as reduction in cell viability measured after 24 to 72 hrs in presence of human neutrophil elastase by PrestoBlue reagent based assay; assay type: functional; settings: dose 100-400 µM, time 24-72 hrs; for Activity: U-87MG ATCC, DDE = dose-dependent effect; for CC50: read-out: LC50 (the source's name)
How it was run: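 U87 cells cultured 48 h, medium changed to serum-free DMEM; prodrug (0–400 μM) plus human neutrophil elastase 0.68 μM added, 1 h incubation, then 10% serum added to stop enzyme and cells held 24, 48 or 72 h. Viability via resazurin (PrestoBlue), 30 min at 37 °C, fluorescence ex 560/em 590 nm.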

U-87 MG [2] = experiment: Induction of apoptosis in human U87 cells assessed as activation of caspase3/7 at 75 to 250 uM measured after 48 hrs in presence of human neutrophil elastase by luminescence based multimode microplate reader assay; assay type: functional, cell-based; settings: U-87MG ATCC, dose 75-250 µM
How it was run: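 U87 cells in serum-free DMEM given alkoxyamine (75, 150, 250 μM) plus HNE 0.68 μM for 1 h, then 10% serum added; sampled at 1, 3, 7, 24, 48 h. Caspase 3/7 read by lytic luminogenic substrate reagent, 15 min at room temperature, luminescence. Controls: HNE alone, cells alone, doxorubicin 2 μM.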

U-87 MG [3] = experiment: Induction of apoptosis in human U87 cells assessed as phosphatidylserine translocation at 75 to 250 uM measured after 48 hrs in presence of human neutrophil elastase; assay type: functional, cell-based; settings: U-87MG ATCC, dose 75-250 µM
How it was run: (§1)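 Serum-free U87 exposure to alkoxyamine 75, 150 or 250 μM with HNE 0.68 μM for 1 h, then 10% serum; followed 1–48 h. Live-cell RealTime-Glo reagent added, 60 min at 37 °C: annexin V phosphatidylserine binding by luminescence, membrane loss by cell-impermeant DNA dye fluorescence (ex 485/em 530 nm). Controls: HNE alone, untreated cells, doxorubicin 2 μM.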

U-87 MG [4] = experiment: Induction of apoptosis in human U87 cells assessed as reduction in cell membrane integrity at 75 to 250 uM measured after 48 hrs in presence of human neutrophil elastase; assay type: functional, cell-based; settings: U-87MG ATCC, dose 75-250 µM; how it was run: as §1
U-87 MG [5] = experiment: Cytotoxicity against human U87 cells assessed as cell viability at 100 to 400 uM measured after 24 to 72 hrs in absence of human neutrophil elastase by PrestoBlue reagent based assay; assay type: functional, U-87MG ATCC; settings: dose 100-400 µM, time 24-72 hrs
How it was run: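 U87 glioblastoma (DMEM, 10% FBS, 37 °C, 5% CO2) seeded 48 h, medium swapped to serum-free DMEM; prodrug 0–400 μM added without elastase, 1 h, then 10% serum restored; incubation 24, 48 or 72 h. Viability by resazurin-to-resorufin conversion (PrestoBlue, 1/10 volume, 30 min 37 °C), fluorescence ex 560/em 590 nm.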

[6] = Prodrug activation assessed as human neutrophil elastase mediated TEMPO release by EPR spectometric analysis
How it was run: (§2)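 Human neutrophil elastase (20 nM final) with prodrug (300 μM final) in 50 mM HEPES, 150 mM NaCl, 5 mM CaCl2, 0.05% IGEPAL, pH 7.4, in capillaries at 37 °C; released stable nitroxide (TEMPO or DBNO) quantified by EPR against internal spectrometer calibration.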

[7] = Prodrug activation assessed as urokinase mediated TEMPO release
U-87 MG [8] = experiment: Cytotoxicity against human U87 cells assessed as reduction in cell viability at 400 uM measured after 48 hrs in absence of human neutrophil elastase by PrestoBlue reagent based assay; assay type: functional; settings: U-87MG ATCC
How it was run: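 U87 glioblastoma cells grown 48 h in DMEM/10% FBS, then switched to serum-free DMEM; prodrug (400 μM) added without elastase, serum restored to 10% after 1 h, cells kept 48 h at 37 °C. Viability by resazurin (PrestoBlue) reduction, 30 min at 37 °C, fluorescence ex 560/em 590 nm.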

[9] = Prodrug activation assessed as human neutrophil elastase mediated DBNO release by EPR spectometric analysis; how it was run: as §2

SMILES | Activity (U-87 MG [1]) | CC50 (U-87 MG [1]) [µM] | Activity (U-87 MG [2]) | Activity (U-87 MG [3]) | Activity (U-87 MG [4]) | Activity (U-87 MG [5]) [%] | Drug metabolism [6] | Drug metabolism [7] | Activity (U-87 MG [8]) | Drug metabolism [9]
CC(ON1C(C)(C)CCCC1(C)C)c1ccc(NC(=O)[C@@H](NC(=O)[C@@H]2CCCN2C(=O)[C@H](C)NC(=O)[C@H](C)NC(=O)CCC(=O)O)C(C)C)cc1 (some centres not stated) (HELM PEPTIDE1{[O=C(O)CCC(=O)[*:2]].A.A.P.V.[CC(ON1C(C)(C)CCCC1(C)C)c1ccc(N[*:1])cc1]}$$$$V2.0) | Dde | 150 | Active | Active | Active | 100 | Metabolite_Detected | Metabolite_Notdetected | – | –
CC(ON1C(C)(C)CCCC1(C)C)c1ccc(OC(=O)[C@@H](NC(=O)[C@@H]2CCCN2C(=O)[C@H](C)NC(=O)[C@H](C)NC(=O)CCC(=O)O)C(C)C)cc1 (some centres not stated) (HELM PEPTIDE1{[O=C(O)CCC(=O)[*:2]].A.A.P.V.[CC(ON1C(C)(C)CCCC1(C)C)c1ccc(O[*:1])cc1]}$$$$V2.0) | – | 150 | – | – | – | – | Metabolite_Detected | – | Active | –
CC(ON(C(C)(C)C)C(C)(C)C)c1ccc(NC(=O)[C@@H](NC(=O)[C@@H]2CCCN2C(=O)[C@H](C)NC(=O)[C@H](C)NC(=O)CCC(=O)O)C(C)C)cc1 (some centres not stated) (HELM PEPTIDE1{[O=C(O)CCC(=O)[*:2]].A.A.P.V.[CC(ON(C(C)(C)C)C(C)(C)C)c1ccc(N[*:1])cc1]}$$$$V2.0) | Dde | 150 | – | – | – | – | – | – | – | Metabolite_Detected
CC(ON(C(C)(C)C)C(C)(C)C)c1ccc(OC(=O)[C@@H](NC(=O)[C@@H]2CCCN2C(=O)[C@H](C)NC(=O)[C@H](C)NC(=O)CCC(=O)O)C(C)C)cc1 (some centres not stated) (HELM PEPTIDE1{[O=C(O)CCC(=O)[*:2]].A.A.P.V.[CC(ON(C(C)(C)C)C(C)(C)C)c1ccc(O[*:1])cc1]}$$$$V2.0) | Dde | 150 | – | – | – | – | – | – | – | Metabolite_Detected
